From ChEMBL document CHEMBL3616442, “Unconventional Knoevenagel-type indoles: Synthesis and cell-based studies for the identification of pro-apoptotic agents” (Eur J Med Chem, 2015)

How the values were obtained:
ACHN = test: Growth inhibition of human ACHN cells after 48 hrs by sulforhodamine B assay; format: functional
Procedure, shortened: (§1)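 NCI 60-cell-line screen. Compounds tested at five 10-fold dilutions from 10^-4 to 10^-8 M. Cells exposed for the last 48 h of a 72 h incubation, growth estimated by sulforhodamine B protein assay. GI50 is the concentration giving 50% growth inhibition. Values beyond the tested range are expressed as greater or lesser than the extreme concentration.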

HOP-62 = test: Growth inhibition of human HOP62 cells after 48 hrs by sulforhodamine B assay; format: functional; conditions: HOP-62, 48 h; procedure, shortened: as §1
OVCAR-3 = test: Growth inhibition of human OVCAR3 cells after 48 hrs by sulforhodamine B assay; format: functional; conditions: OVCAR-3, 48 h; procedure, shortened: as §1
[1] = Growth inhibition of human HCC2998 cells after 48 hrs by sulforhodamine B assay; format: functional; conditions: HCC 2998, 48 h; procedure, shortened: as §1
UO-31 = test: Growth inhibition of human UO31 cells after 48 hrs by sulforhodamine B assay; format: functional; conditions: UO-31, 48 h
[2] = Growth inhibition of human NCI-ADR-RES cells after 48 hrs by sulforhodamine B assay; format: functional; procedure, shortened: as §1
MDA-MB-468 = test: Growth inhibition of human MDA-MB-468 cells after 48 hrs by sulforhodamine B assay; format: functional; conditions: MDA-MB-468, 48 h; procedure, shortened: as §1
HT-29 = test: Growth inhibition of human HT-29 cells after 48 hrs by sulforhodamine B assay; format: functional; conditions: HT-29, 48 h; procedure, shortened: as §1
[3] = Growth inhibition of human Hs 578T cells after 48 hrs by sulforhodamine B assay; format: functional; procedure, shortened: as §1
MCF7 = test: Growth inhibition of human MCF7 cells after 48 hrs by sulforhodamine B assay; format: functional; conditions: MCF7, 48 h; procedure, shortened: as §1
[4] = Growth inhibition of human EKVX cells after 48 hrs by sulforhodamine B assay; format: functional; procedure, shortened: as §1
T47D = test: Growth inhibition of human T47D cells after 48 hrs by sulforhodamine B assay; format: functional
NCI-H522 = test: Growth inhibition of human NCI-H522 cells after 48 hrs by sulforhodamine B assay; format: functional; conditions: NCI-H522, 48 h; procedure, shortened: as §1
HCT-116 = test: Growth inhibition of human HCT116 cells after 48 hrs by sulforhodamine B assay; format: functional; conditions: HCT-116, 48 h; procedure, shortened: as §1
CAKI-1 = test: Growth inhibition of human CAKI-1 cells after 48 hrs by sulforhodamine B assay; format: functional; conditions: CAKI-1, 48 h; procedure, shortened: as §1
[5] = Growth inhibition of human SF539 cells after 48 hrs by sulforhodamine B assay; format: functional; conditions: SF-539, 48 h
SN12C = test: Growth inhibition of human SN12C cells after 48 hrs by sulforhodamine B assay; format: functional
SK-OV-3 = test: Growth inhibition of human SKOV3 cells after 48 hrs by sulforhodamine B assay; format: functional; conditions: SK-OV-3, 48 h
DU-145 = test: Growth inhibition of human DU145 cells after 48 hrs by sulforhodamine B assay; format: functional; conditions: DU-145, 48 h; procedure, shortened: as §1
[6] = Growth inhibition of human RXF393 cells after 48 hrs by sulforhodamine B assay; format: functional; conditions: RXF 393, 48 h
A549 = test: Growth inhibition of human A549 cells after 48 hrs by sulforhodamine B assay; format: functional; conditions: A549, 48 h; procedure, shortened: as §1
IGROV-1 = test: Growth inhibition of human IGROV1 cells after 48 hrs by sulforhodamine B assay; format: functional; conditions: IGROV-1, 48 h; procedure, shortened: as §1
SNB-19 = test: Growth inhibition of human SNB19 cells after 48 hrs by sulforhodamine B assay; format: functional; conditions: SNB-19, 48 h
A498 = test: Growth inhibition of human A498 cells after 48 hrs by sulforhodamine B assay; format: functional; conditions: A498, 48 h; procedure, shortened: as §1
SK-MEL-28 = test: Growth inhibition of human SK-MEL-28 cells after 48 hrs by sulforhodamine B assay; format: functional; conditions: SK-MEL-28, 48 h
[7] = Growth inhibition of human HOP92 cells after 48 hrs by sulforhodamine B assay; format: functional; conditions: HOP-92, 48 h; procedure, shortened: as §1
[8] = Growth inhibition of human LOXIMVI cells after 48 hrs by sulforhodamine B assay; format: functional; conditions: LOX IMVI; procedure, shortened: as §1
MT4 = test: Antiproliferative activity against human MT4 cells after 96 hrs by MTT assay; format: functional, cell-based; conditions: MT4, 96 h
Procedure, shortened: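 Exponentially growing MT-4 cells (CD4+ human T-cells carrying integrated HTLV-1 genome), seeded at 1×10^5 cells/mL in RPMI-1640 with 10% FCS and antibiotics. Serial dilutions of compound (DMSO stock 100 mM, diluted in medium), 37 °C, 5% CO₂, 96 h. Viability read by MTT. 50% inhibition versus untreated controls by linear regression. Mean ± SD of three independent determinations.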

786-0 = test: Growth inhibition of human 786-0 cells after 48 hrs by sulforhodamine B assay; format: functional; conditions: 786-0, 48 h; procedure, shortened: as §1
UACC-257 = test: Growth inhibition of human UACC257 cells after 48 hrs by sulforhodamine B assay; format: functional; conditions: UACC-257, 48 h
OVCAR-4 = test: Growth inhibition of human OVCAR4 cells after 48 hrs by sulforhodamine B assay; format: functional; conditions: OVCAR-4, 48 h; procedure, shortened: as §1
HCT-15 = test: Growth inhibition of human HCT15 cells after 48 hrs by sulforhodamine B assay; format: functional; conditions: HCT-15, 48 h; procedure, shortened: as §1
CCRF-CEM = test: Growth inhibition of human CCRF-CEM cells after 48 hrs by sulforhodamine B assay; format: functional; procedure, shortened: as §1
NCI-H23 = test: Growth inhibition of human NCI-H23 cells after 48 hrs by sulforhodamine B assay; format: functional; conditions: NCI-H23, 48 h; procedure, shortened: as §1
TK-10 = test: Growth inhibition of human TK10 cells after 48 hrs by sulforhodamine B assay; format: functional; conditions: TK-10, 48 h
NCI-H322M = test: Growth inhibition of human NCI-H322M cells after 48 hrs by sulforhodamine B assay; format: functional; procedure, shortened: as §1
M14 = test: Growth inhibition of human M14 cells after 48 hrs by sulforhodamine B assay; format: functional; conditions: M14, 48 h; procedure, shortened: as §1
PC-3 = test: Growth inhibition of human PC3 cells after 48 hrs by sulforhodamine B assay; format: functional; conditions: PC-3, 48 h
MDA-MB-231 = test: Growth inhibition of human MDA-MB-231 cells after 48 hrs by sulforhodamine B assay; format: functional; conditions: MDA-MB-231, 48 h; procedure, shortened: as §1
SF-268 = test: Growth inhibition of human SF268 cells after 48 hrs by sulforhodamine B assay; format: functional; conditions: SF-268, 48 h
[9] = Growth inhibition of human COLO205 cells after 48 hrs by sulforhodamine B assay; format: functional; conditions: COLO 205, 48 h; procedure, shortened: as §1
OVCAR-8 = test: Growth inhibition of human OVCAR8 cells after 48 hrs by sulforhodamine B assay; format: functional; conditions: OVCAR-8, 48 h
U-251 = test: Growth inhibition of human U251 cells after 48 hrs by sulforhodamine B assay; format: functional; conditions: U-251, 48 h
UACC-62 = test: Growth inhibition of human UACC62 cells after 48 hrs by sulforhodamine B assay; format: functional; conditions: UACC-62, 48 h
NCI-H460 = test: Growth inhibition of human NCI-H460 cells after 48 hrs by sulforhodamine B assay; format: functional; conditions: NCI-H460, 48 h; procedure, shortened: as §1
SK-MEL-2 = test: Growth inhibition of human SK-MEL-2 cells after 48 hrs by sulforhodamine B assay; format: functional; conditions: SK-MEL-2, 48 h
KM12 = test: Growth inhibition of human KM12 cells after 48 hrs by sulforhodamine B assay; format: functional; conditions: KM12, 48 h; procedure, shortened: as §1
SNB-75 = test: Growth inhibition of human SNB75 cells after 48 hrs by sulforhodamine B assay; format: functional; conditions: SNB-75, 48 h
[10] = Growth inhibition of human SF295 cells after 48 hrs by sulforhodamine B assay; format: functional; conditions: SF-295, 48 h
MDA-MB-435 = test: Growth inhibition of human MDA-MB-435 cells after 48 hrs by sulforhodamine B assay; format: functional; conditions: MDA-MB-435, 48 h; procedure, shortened: as §1
SW-620 = test: Growth inhibition of human SW620 cells after 48 hrs by sulforhodamine B assay; format: functional; conditions: SW-620, 48 h
Malme-3M = test: Growth inhibition of human MALME-3M cells after 48 hrs by sulforhodamine B assay; format: functional; procedure, shortened: as §1
[11] = Growth inhibition of human RPMI8226 cells after 48 hrs by sulforhodamine B assay; format: functional; conditions: RPMI-8226, 48 h
NCI-H226 = test: Growth inhibition of human NCI-H226 cells after 48 hrs by sulforhodamine B assay; format: functional; conditions: NCI-H226, 48 h; procedure, shortened: as §1
[12] = Growth inhibition of human BT549 cells after 48 hrs by sulforhodamine B assay; format: functional; conditions: BT-549, 48 h; procedure, shortened: as §1

Structure (SMILES): N#C/C(=C\c1c(-c2ccccc2)[nH]c2ccccc12)C(=O)c1ccccc1
- GI50 (ACHN): 7.2 µM
- GI50 (HOP-62): 16.3 µM
- GI50 (OVCAR-3): 2.4 µM
- GI50 [1]: 14.5 µM
- GI50 (UO-31): 30.5 µM
- GI50 [2]: 3.1 µM
- GI50 (MDA-MB-468): 5.6 µM
- GI50 (HT-29): 3.4 µM
- GI50 [3]: 6.3 µM
- GI50 (MCF7): 4 µM
- GI50 [4]: 10 µM
- GI50 (T47D): 5.3 µM
- GI50 (NCI-H522): 4 µM
- GI50 (HCT-116): 5.3 µM
- GI50 (CAKI-1): 2.5 µM
- GI50 [5]: 6 µM
- GI50 (SN12C): 5.7 µM
- GI50 (SK-OV-3): 15.2 µM
- GI50 (DU-145): 5.2 µM
- GI50 [6]: 9.6 µM
- GI50 (A549): 7.6 µM
- GI50 (IGROV-1): 2.5 µM
- GI50 (SNB-19): 16.8 µM
- GI50 (A498): 15.3 µM
- GI50 (SK-MEL-28): 12 µM
- GI50 [7]: 4.5 µM
- GI50 [8]: 7.4 µM
- EC50 (MT4): 0.5 µM
- GI50 (786-0): 16.5 µM
- GI50 (UACC-257): 10.9 µM
- GI50 (OVCAR-4): 65.3 µM
- GI50 (HCT-15): 3.5 µM
- GI50 (CCRF-CEM): 7.3 µM
- GI50 (NCI-H23): 16 µM
- GI50 (TK-10): 11.1 µM
- GI50 (NCI-H322M): 3.8 µM
- GI50 (M14): 4.8 µM
- GI50 (PC-3): 3.5 µM
- GI50 (MDA-MB-231): 13.2 µM
- GI50 (SF-268): 5.7 µM
- GI50 [9]: 5 µM
- GI50 (OVCAR-8): 2.2 µM
- GI50 (U-251): 4.7 µM
- GI50 (UACC-62): 3.6 µM
- GI50 (NCI-H460): 4.5 µM
- GI50 (SK-MEL-2): 35.2 µM
- GI50 (KM12): 2 µM
- GI50 (SNB-75): 3.2 µM
- GI50 [10]: 3 µM
- GI50 (MDA-MB-435): 0.37 µM
- GI50 (SW-620): 3 µM
- GI50 (Malme-3M): 12.3 µM
- GI50 [11]: 2.4 µM
- GI50 (NCI-H226): 6.8 µM
- GI50 [12]: 3 µM
